The values below come from ChEMBL document CHEMBL2375208, “Structural, kinetic, and pharmacodynamic mechanisms of D-amino acid oxidase inhibition by small molecules” (J Med Chem, 2013).

pEC50, pIC50, pKd, pKi: −log10 of the molar value. The source made the active and inactive calls. No cut-off for these calls is given here. Some results are limits rather than exact numbers.

A short description of data set [1]: Drug uptake in C57BL/6 mouse cerebellum at 30 mg/kg, ip after 6 hrs by LC/MS/MS analysis. Also noted: dose 30 mg/kg, route intraperitoneal. The note with it: read-out: Drug uptake. Type of data set: ADME, organism-based. An outline of the steps:
(§1)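 Male C57BL/6 mice (20–30 g) were dosed ip in 50 mM phosphate buffer at 5 mL/kg, with controls given vehicle only. Regimens were 12 mg/kg once or repeated at 2, 4 and 6 h, 30 mg/kg, or 125 mg/kg. Mice were killed at set times. Cerebellar inhibitor and D-serine were measured in the same samples, D-serine by chiral LC/MS/MS. Initial rate was the slope over 0–2 h.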

The target in data set [2] is T1, D-amino-acid oxidase (Homo sapiens, UniProt P14920). Put plainly: Binding affinity to human recombinant DAAO at 492 nm spectral modification by spectrophotometric analysis in presence of FAD. In a few lines: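 Purified human recombinant DAAO, E. coli-expressed and purified on a nickel column then size exclusion, was titrated in the oxidized (holoenzyme) state with rising inhibitor concentrations up to saturation, without substrate turnover. Ligand-induced changes in the FAD visible absorption spectrum were followed. Kd with SE came from nonlinear regression of saturation curves of absorbance change against inhibitor concentration.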
T1 sequence (P14920 whole entry): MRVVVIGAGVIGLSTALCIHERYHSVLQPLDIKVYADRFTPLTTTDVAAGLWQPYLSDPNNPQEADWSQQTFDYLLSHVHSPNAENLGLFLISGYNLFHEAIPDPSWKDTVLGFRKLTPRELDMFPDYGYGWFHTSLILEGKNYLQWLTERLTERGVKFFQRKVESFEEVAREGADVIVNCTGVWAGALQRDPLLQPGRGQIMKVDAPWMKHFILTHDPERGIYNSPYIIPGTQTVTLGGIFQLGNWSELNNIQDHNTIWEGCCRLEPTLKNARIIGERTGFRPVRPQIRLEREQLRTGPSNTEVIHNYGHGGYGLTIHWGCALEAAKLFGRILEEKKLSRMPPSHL

The target in data set [3] is T1, D-amino-acid oxidase. Put plainly: Competitive inhibition of human recombinant DAAO after 1 hr by coupled enzyme assay in presence of D-serine.
In data set [4] the target is T1, D-amino-acid oxidase. Put plainly: Competitive inhibition of human recombinant DAAO by Michaelis-Menten plot analysis in presence of D-serine.
The target in data set [5] is T1, D-amino-acid oxidase. Description: Binding affinity to human recombinant DAAO by stopped flow spectrophotometric analysis in presence of FAD.
Data set [6] deals with T1, D-amino-acid oxidase.
Data set [7] deals with T2, D-amino-acid oxidase (Sus scrofa, UniProt P00371). Description: Binding affinity to pig kidney DAAO using D-alanine as substrate.
T2 sequence (P00371 whole entry): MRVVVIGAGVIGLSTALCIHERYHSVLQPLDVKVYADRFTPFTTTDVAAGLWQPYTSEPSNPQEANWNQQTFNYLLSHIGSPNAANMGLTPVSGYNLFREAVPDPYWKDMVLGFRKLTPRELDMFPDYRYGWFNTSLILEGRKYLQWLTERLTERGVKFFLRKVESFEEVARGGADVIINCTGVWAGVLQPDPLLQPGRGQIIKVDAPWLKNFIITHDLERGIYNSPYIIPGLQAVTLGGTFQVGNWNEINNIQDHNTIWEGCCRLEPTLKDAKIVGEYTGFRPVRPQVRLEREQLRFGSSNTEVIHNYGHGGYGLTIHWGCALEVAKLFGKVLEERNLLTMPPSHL
Data set [8] has as its target T2, D-amino-acid oxidase. Put plainly: Competitive inhibition of pig kidney DAAO in presence of D-alanine.
Data set [9] concerns the target T1, D-amino-acid oxidase. Description: Binding affinity to human recombinant DAAO at 395 nm spectral modification by spectrophotometric analysis in presence of FAD. An outline of the steps: (§2)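 Oxidized holoenzyme of purified human recombinant DAAO, titrated with increasing inhibitor in the absence of substrate. Ligand-induced changes in the FAD visible absorption spectrum were read at fixed wavelengths. Kd and SE came from nonlinear regression of saturation of the absorbance change.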

Data set [10] deals with Rattus norvegicus. Put plainly: Inhibition of DAAO in ip dosed Sprague-Dawley rat assessed as cerebellum concentration of compound required for 50% accumulation of D-serine after 6 hrs by LC/MS/MS analysis. Type of data set: functional, organism-based. In a few lines:
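Rats received different ip doses. Cerebellum D-serine and inhibitor concentrations were measured 6 h later. EC50 was the inhibitor concentration at half-maximal D-serine increase, from a sigmoidal dose–response fit.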

Data set [11] is described as follows: Drug uptake in C57BL/6 mouse cerebellum at 125 mg/kg, ip after 3 hrs by LC/MS/MS analysis. It counts as ADME, organism-based. The arrangement: dose 125 mg/kg, route intraperitoneal. The note with it: read-out: Drug uptake. In a few lines: as §1
Data set [12] has as its target T1, D-amino-acid oxidase. Description: Binding affinity to human recombinant DAAO at 444 nm spectral modification by spectrophotometric analysis in presence of FAD. In a few lines: as §2
Data set [13] deals with T1, D-amino-acid oxidase. Description: Binding affinity to human recombinant DAAO at 362 nm spectral modification by spectrophotometric analysis in presence of FAD. In a few lines:
as §2

The test system of data set [14] is Mus musculus. Description: Inhibition of DAAO in C57BL/6 mouse assessed as increase in rate of D-serine accumulation in cerebellum at 125 mg/kg, ip by LC/MS/MS analysis. It counts as functional, organism-based. The arrangement: dose 125 mg/kg. An outline of the steps: as §1
In data set [15] the target is T1, D-amino-acid oxidase. Put plainly: Binding affinity to human recombinant DAAO at 498 nm spectral modification by spectrophotometric analysis in presence of FAD. In a few lines:
as §2

In data set [16] the target is T1, D-amino-acid oxidase. Put plainly: Binding affinity to human recombinant DAAO at 496 nm spectral modification by spectrophotometric analysis in presence of FAD. In a few lines:
(§3)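 Purified human recombinant DAAO holoenzyme (His-tagged construct expressed in E. coli, purified by nickel column and size exclusion) was titrated in its oxidized state with increasing inhibitor concentrations, without substrate turnover. Ligand-induced changes in the FAD visible absorption spectrum were read at the stated wavelength. Kd and SE came from nonlinear regression of absorbance-change saturation curves. Changes above 500 nm indicate a charge-transfer complex.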

Data set [17] concerns the target T1, D-amino-acid oxidase. Put plainly: Binding affinity to human recombinant DAAO at 443 nm spectral modification by spectrophotometric analysis in presence of FAD. An outline of the steps: as §3
Data set [18] deals with T1, D-amino-acid oxidase. Description: Binding affinity to human recombinant DAAO at 520 nm spectral modification by spectrophotometric analysis in presence of FAD.
For data set [19], the species on record is Mus musculus. As to conditions: C57BL/6, Cerebellum, 12 mg/kg.
For data set [20], the target named is T1, D-amino-acid oxidase. Description: Binding affinity to human recombinant DAAO at 490 nm spectral modification by spectrophotometric analysis in presence of FAD.
Data set [21] is described as follows: Drug uptake in C57BL/6 mouse cerebellum at 12 mg/kg, ip after 2 hrs by LC/MS/MS analysis. Type of data set: ADME, organism-based. The arrangement: dose 12 mg/kg, route intraperitoneal. The note with it: read-out: Drug uptake. An outline of the steps: as §1
The target in data set [22] is T1, D-amino-acid oxidase. Description: Inhibition of DAAO (unknown origin).
Data set [23] has as its system Rattus norvegicus. Description: Metabolic stability in Sprague-Dawley rat at 3 to 10 mg/kg, po/10 mg/kg, ip by LC/MS/MS analysis. It counts as ADME, organism-based. The note with it: in vivo. The arrangement: dose 3-10 mg/kg, route intraperitoneal.
The nature of data set [24]: Drug uptake in C57BL/6 mouse cerebellum at 12 mg/kg, ip administered every 2 hrs by LC/MS/MS analysis. The note with it: read-out: Drug uptake. Type of data set: ADME, organism-based. The arrangement: dose 12 mg/kg, route intraperitoneal. In a few lines: as §1
For data set [25], the target named is T1, D-amino-acid oxidase. Put plainly: Binding affinity to human recombinant DAAO at 600 nm spectral modification by spectrophotometric analysis in presence of FAD. In a few lines:
as §3

In data set [26] the target is T1, D-amino-acid oxidase. Description: Binding affinity to human recombinant DAAO at 440 nm spectral modification by spectrophotometric analysis in presence of FAD. In a few lines: as §3

As for `O=C(O)c1cc(CCc2ccc(Cl)cc2)c[nH]1`, the concentration at 6 h in data set [1] was over 1000 nM.

Turning to `O=C(O)c1ccccc1` [BENZOIC ACID], the pKd at D-amino-acid oxidase [2] is 5.66; at D-amino-acid oxidase [5] it was 5.64; at D-amino-acid oxidase [6] it was 5.05. Also, the pIC50 at D-amino-acid oxidase [3] was 5.68. Moreover, the pKi on D-amino-acid oxidase [4] is 5.70.

Take `O=C(O)c1ccc[nH]1`: the pKd at D-amino-acid oxidase [7] is 4.59.

`O=C(O)c1cc2ccccc2[nH]1` [INDOLE-2-CARBOXYLIC ACID]: the pKi at D-amino-acid oxidase [8] was 5.47.

Take `Oc1noc2cc(Cl)c(Cl)cc12`: the pKd at D-amino-acid oxidase [9] was 5.40; on D-amino-acid oxidase [12] it was 5.38; at D-amino-acid oxidase [13] it was 5.44; on D-amino-acid oxidase [5], 5.72; at D-amino-acid oxidase [15], 5.38. On D-amino-acid oxidase [3], the pIC50 was 8.51. For the same compound, the pKi on D-amino-acid oxidase [4] was 8.77. The pEC50 with Rattus norvegicus [10] was 5.82. Also, the concentration at 3 h in data set [11] is under 1000 nM. In addition, the inhibition result with Mus musculus [14] was “Active”.

`O=c1oc2ccccc2cc1O` [3-HYDROXYCOUMARIN]: the figures for the pKd on D-amino-acid oxidase [16], at D-amino-acid oxidase [5] and on D-amino-acid oxidase [17] were 5.25, 5.20 and 5.40, respectively. For the same compound, the pIC50 on D-amino-acid oxidase [3] was 7.46. In addition, the pKi at D-amino-acid oxidase [4] was 7.89.

Regarding `O=C(O)c1cc2sccc2[nH]1`, the values for the pKd on D-amino-acid oxidase [18], at D-amino-acid oxidase [20] and on D-amino-acid oxidase [5] were 5.60, 6.89 and 5.15, respectively. Also, the pIC50 on D-amino-acid oxidase [3] and on D-amino-acid oxidase [22] was 8.27 in each case. Further, at D-amino-acid oxidase [4], the pKi is 8.46. Also, in the data set on Rattus norvegicus [10], the pEC50 was 6.30. In the data set listed under Mus musculus [19], the inhibition result was “Active”. The concentration at 2 h in [21] was under 1000 nM; in data set [24] it was over 1000 nM. Also, the Stability result with Rattus norvegicus [23] was “Unstable”.

Take `O=C(O)c1cc2occ(CCc3ccccc3)c2[nH]1`: the pKd on D-amino-acid oxidase [2] was 5.43; at D-amino-acid oxidase [5], 5.22; on D-amino-acid oxidase [25], 5.49; at D-amino-acid oxidase [26], 5.32. Further, the pIC50 on D-amino-acid oxidase [3] was 6.66. Besides, the pKi on D-amino-acid oxidase [4] is 6.72.

As a reminder, the pKd is the Kd on a negative log10 scale, so that one unit is a factor of ten. One may read the pIC50 as the negative decadic logarithm of the IC50, by convention in mol/L. As a reminder, the pKi is the Ki on a negative log10 scale, so that one unit is a factor of ten. Usually pEC50 stands for −log10 of the EC50, conventionally taken in molar units.
